These entries were drawn from the full list.
Apaf-1 act: activates human Apaf-1 apoptosome | O14727 | Apaf-1 apoptosome caspase-3 activation, DEVD-Rh110 fluorescence; hits give low values | activity change, negative = activation, % at 20 µM | 330,000 compounds, 0.31% hits | AID 489031;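 active = activity change at or below -40% at 20 µM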
Target sequence (O14727 whole entry, looked up): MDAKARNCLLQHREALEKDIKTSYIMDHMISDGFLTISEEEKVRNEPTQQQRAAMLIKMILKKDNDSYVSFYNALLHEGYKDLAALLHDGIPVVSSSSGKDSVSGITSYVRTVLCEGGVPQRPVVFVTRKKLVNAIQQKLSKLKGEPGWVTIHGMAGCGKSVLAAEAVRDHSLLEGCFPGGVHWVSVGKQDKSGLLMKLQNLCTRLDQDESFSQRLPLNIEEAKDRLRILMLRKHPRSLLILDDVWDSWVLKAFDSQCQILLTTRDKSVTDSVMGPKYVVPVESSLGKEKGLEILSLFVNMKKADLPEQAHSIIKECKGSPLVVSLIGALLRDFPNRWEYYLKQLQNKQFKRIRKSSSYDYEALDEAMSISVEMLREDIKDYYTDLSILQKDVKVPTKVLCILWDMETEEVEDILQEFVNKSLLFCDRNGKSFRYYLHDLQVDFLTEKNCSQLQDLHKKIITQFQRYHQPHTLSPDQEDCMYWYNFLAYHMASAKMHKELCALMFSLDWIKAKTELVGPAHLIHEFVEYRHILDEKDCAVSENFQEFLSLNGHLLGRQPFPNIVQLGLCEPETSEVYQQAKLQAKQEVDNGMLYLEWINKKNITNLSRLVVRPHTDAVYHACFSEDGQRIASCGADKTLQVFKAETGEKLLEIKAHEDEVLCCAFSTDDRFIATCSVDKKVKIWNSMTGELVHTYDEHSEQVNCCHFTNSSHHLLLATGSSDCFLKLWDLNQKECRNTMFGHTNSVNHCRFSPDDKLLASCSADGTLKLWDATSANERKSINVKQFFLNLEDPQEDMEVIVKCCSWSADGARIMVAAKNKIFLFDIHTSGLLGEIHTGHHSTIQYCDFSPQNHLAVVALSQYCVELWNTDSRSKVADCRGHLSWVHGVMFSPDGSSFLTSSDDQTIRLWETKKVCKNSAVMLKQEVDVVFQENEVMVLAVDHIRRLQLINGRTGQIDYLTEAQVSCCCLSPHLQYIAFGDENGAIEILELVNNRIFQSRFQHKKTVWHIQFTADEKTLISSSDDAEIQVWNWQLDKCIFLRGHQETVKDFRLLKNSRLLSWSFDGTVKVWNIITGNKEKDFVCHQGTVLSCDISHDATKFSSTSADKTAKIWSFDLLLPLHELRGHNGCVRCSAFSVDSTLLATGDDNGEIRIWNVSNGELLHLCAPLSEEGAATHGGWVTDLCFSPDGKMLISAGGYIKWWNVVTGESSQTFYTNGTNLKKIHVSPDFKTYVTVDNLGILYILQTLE
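Material: biochemical Apaf-1 apoptosome reconstitution; Medium: 20 mM HEPES buffer, pH 7.5, containing CHAPS and BSA; Reagent: dATP, cytochrome c, and (Z-DEVD)2-Rh110 caspase-3 substrate; Times: 30 min preincubation, 50 min reaction, room temperature; Signal: Rh110 fluorescence, excitation 480 nm, emission 540 nm; Measure: Caspase-3 activity via Apaf-1.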
* hit, by the source's call.

SMILES	Apaf-1 act
COc1ccc(OCCNc2c([N+](=O)[O-])c(=O)oc3ccccc23)cc1	73.3
COc1ccccc1N1CCN(C(=O)C(C)CS(=O)(=O)c2ccc3c(c2)NC(=O)CS3)CC1 (stereo not given)	-427.8*
CN(CCO)c1nc(N)c2c(N)nc3c(c2c1C#N)CC(=O)N3Cc1cccs1	77.1
Cc1ccc(/C=C/c2onc(C)c2S(=O)(=O)N2CCC(C(=O)N3CCN(C)CC3)CC2)cc1	45.4
CC(C)n1cnc2c(NCc3ccccc3)cc(N[C@H](C)CO)cc21	96.7
CC(=O)Nc1ccc(S(=O)(=O)NC2(C(F)(F)F)NC(=O)N(c3ccc(Cl)cc3)C2=O)cc1 (stereo not given)	-58.0*
C#CCOCCOCCOCCNc1nc(N2CCN(C(=O)CCCCCCCCCCNC(=O)[C@H](CO)n3cc(CCCSC)nn3)CC2)nc(N2CCN(C(=O)CCCCCCCCCCNC(=O)[C@H](CCCN=C(N)N)n3cc(C[C@@H](C)CC)nn3)CC2)n1	45.1
COc1cccc2c1C(=O)C=C(C)C2=O	56.1
COc1ccc(NS(=O)(=O)c2cccc(C(=O)N/N=C/c3cn(-c4ccccc4)nc3-c3ccc(OC)cc3)c2)cc1	-44.6*
CC1CN(S(=O)(=O)c2cccc(C(=O)N(CCc3ccccc3)Cc3ccccc3)c2)CC(C)O1 (stereo not given)	45.3
CCC(CO)Oc1cc(NCc2ccc(C)cc2)c2ncn(C(C)C)c2c1 (stereo not given)	41.0
CCN(CC(=O)Nc1ccccc1OC)C(=O)CN1C(=O)NC(C)(c2ccccc2)C1=O (stereo not given)	49.5
Cc1ccc(-c2nn3c(C)nnc3c3ccccc23)cc1S(=O)(=O)NCc1ccccc1	47.7
COC(=O)C1=C(C)N(Cc2ccccc2)C(=NCc2ccc(OC)cc2)N[C@H]1c1ccccc1	51.3
C[C@H](CO)N1C[C@H](C)[C@@H](CN(C)CC2CCCCC2)Oc2c(NC(=O)CCC(F)(F)F)cccc2C1=O	41.2
C=CCn1c(SCC(=O)N(CC)C2CCS(=O)(=O)C2)nnc1-c1ccccc1 (stereo not given)	61.4
C#CCOCCOCCOCCNc1nc(N2CCN(C(=O)CCCCCCCCCCNC(=O)[C@H]([C@@H](C)CC)n3cc(CCCCCN)nn3)CC2)nc(N2CCN(C(=O)CCCCCCCCCCNC(=O)[C@@H]([C@H](C)CC)n3cc(CCCCCN)nn3)CC2)n1	78.1
COc1ccccc1N1CCN(C(c2cccs2)C(C)NS(=O)(=O)c2ccccc2)CC1 (stereo not given)	55.4
COc1ccc(OC)c2c1C(=O)c1ccccc1C2=O	63.3
Oc1cc(NCCc2cccnc2)cc2cccnc12	56.0
Cc1cc(C)c(S(=O)(=O)Nc2ccc3c4c(cccc24)CC3)c(C)c1	43.0
CCN(CC)CCCNc1ccc(-c2nnc(-c3ccc(OCC(C)C)cc3)o2)cn1	41.4
O=C1C(=O)c2ccc(-c3ccccc3)cc2-c2ccccc21	98.1
COc1cc(OC)c2c(-c3ccccc3)cc(=O)oc2c1C(CCN1CCOCC1)c1ccc2c(c1)OCO2 (stereo not given)	42.1
O=S(=O)(c1cccc2cccnc12)N1CCCCC1	-43.7*
SMILES	Apaf-1 act
Cc1cc2cc(C(c3nnnn3Cc3ccco3)N3CCc4ccccc4C3)c(=O)[nH]c2cc1C (stereo not given)	40.9
Cc1[nH]n(-c2ccccc2)c(=O)c1N=Nc1cccc(S(=O)(=O)N2CCOCC2)c1	45.7
COc1cccc(/C=N/NC(=O)NC23CC4CC(CC(C4)C2)C3)c1O	40.1
CC(C)c1ccc(-n2nc3ccc(N)cc3n2)cc1	63.1
CCCCC(=O)NC(c1ccc(C(C)C)cc1)c1ccc2cccnc2c1O (stereo not given)	-462.6*
COc1cc(OC)c(NC2=CC(=O)C(=O)c3ccccc32)cc1Cl	91.6
O=c1[nH]c(Nc2ccc(F)cc2)cc2ccccc12	95.1
CCN(CC)c1ccc(NC(=O)CCS(=O)(=O)c2ccc(Br)cc2)c(C)c1	-136.4*
COc1ccc2[nH]c3c(c2c1)CCN1C(=O)C(CC(=O)NCCC2=CCCCC2)C[C@H](C(=O)N2CCOCC2)[C@@]31CCC1CCCC1 (stereo not given in full)	43.7
Cc1ccc(-c2nn3c(-c4ccco4)nnc3c3ccccc23)cc1S(=O)(=O)NCC1CCCO1 (stereo not given)	66.1
CCC[C@@H](CN1CCC[C@H]1CN1C(N)=NC[C@H]1CC(C)C)N1C[C@@H]([C@H](C)CC)N(CCCC2CCCC2)C1=N	53.2
CC(=O)c1cccc(N(CC(=O)Nc2ccccc2C(=O)N2CCCC2)S(C)(=O)=O)c1	-322.7*
COc1ccc(CN(C)C(=O)c2ccc(OCC(=O)Nc3cccc(C(F)(F)F)c3)c(OC)c2)c(OC)c1	44.9
CS(=O)(=O)N(CC(=O)Nc1ccccc1C(=O)N1CCCC1)c1cccc([N+](=O)[O-])c1	-71.3*
Clc1ccc(SCCOCCN2CCOCC2)cc1	-53.5*
O=C(NCCCO)Nc1ccc2nc(-c3ccco3)c(-c3ccco3)nc2c1	57.4
CCN1CCN(Cc2ccc(NC(=O)c3ccc(C)c(NC(=O)c4cc(-c5ccc(Br)cc5)n[nH]4)c3)cc2C(F)(F)F)CC1	45.3
C=CCn1c(SCC(=O)NCCc2ccccc2)nnc1C1CC1	42.4
CCC1CCc2sc(C(=O)NCC(c3ccccc3OC)N3CCCC3)cc2C1 (stereo not given)	49.3
COc1ccc(C(CCN2CCOCC2)c2c(OC)cc(OC)c3c(-c4ccccc4)cc(=O)oc23)cc1 (stereo not given)	52.9
CC[C@@H](C)[C@H](CNC)NC[C@@H](Cc1cccc2ccccc12)NCCc1cccc(C(F)(F)F)c1	70.3
CCOc1cccc(CNc2ccc(O)cc2)c1OCc1ccccc1Cl	96.7
O=C(OCc1cc(Cl)ccc1OC(F)F)c1ccc([N+](=O)[O-])o1	66.4
NC(=O)CC1Nc2cccc3cccc(c23)NC1=O (stereo not given)	98.0
COc1ccc(C[C@H]2CN3C(=NC[C@@H]3Cc3ccccc3)N2C[C@H](C)NC(=O)CCC2CCCCC2)cc1	51.6
SMILES	Apaf-1 act
O=[N+]([O-])c1c(Nc2ccccn2)cc(Cl)c2nonc12	91.3
C=C(C)C(=O)Nc1cccc(C2=NOC3(C2)C[C@H](C(N)=O)N(C(=O)CC)C3)c1 (stereo not given in full)	-270.6*
Cn1c(-c2sccc2OCc2ccccc2)n[nH]c1=S	-289.1*
CCC1C(=O)N=C(SCC(=O)Nc2nc3ccccc3s2)NC1=O (stereo not given)	69.6
Cc1cccc(CN2C(=O)/C(=C\c3ccc(C(=O)NCCCN4CCN(C)CC4)cc3)Oc3ccccc32)c1	52.5
Cc1ccc(C(=O)NC(=S)Nc2cccc3nsnc23)cc1	58.9
Cc1cccc(NC(=O)CN2CCN(C(=O)c3oc4c(Cl)cccc4c3C)CC2)c1C	69.9
C=C(C)C(=O)Nc1cccc(C2=NOC3(C2)C[C@H](C(N)=O)N(C(=O)CC#N)C3)c1 (stereo not given in full)	-166.0*
COc1ccc(NC(=O)CCl)cn1	67.2
CCCN(CC(=O)Nc1ccccc1C)C(=O)c1sc2ccccc2c1Cl	60.6
COc1ccc(CN2C(=O)Cc3c2nc(N)c2c(N)nc(N4CCOCC4)c(C#N)c32)cc1	86.4
Cc1cc2cc(CNC(=O)c3ccc(S(=O)(=O)N(C)C)cc3)ccc2n1C	45.4
O=C(/C=C/c1ccc(O)cc1)c1ccc(NC2=C(N3CCCCC3)C(=O)c3ccccc3C2=O)cc1	76.0
Cc1cccc(NC(=O)CSCC(=O)N(C)Cc2ccc(Cl)c(Cl)c2)c1	62.6
CCN(CC(=O)Nc1c(F)cccc1F)C(=O)Cc1ccsc1	52.3
c1csc(-c2nc3c4ccccc4c4ccccc4c3[nH]2)c1	44.2
